The results in this text go back to ChEMBL document CHEMBL1821706, “Unprecedented citrinin trimer tricitinol B functions as a novel topoisomerase IIα inhibitor” (J Med Chem, 2011).

For one assay, the system named is HCT-116. As to the kind of experiment: Cytotoxicity against human HCT116 cells after 72 hrs by SRB assay. The class given is functional, cell-based. Particulars: HCT-116, 72 h. The procedure, abridged:
(§1)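 Adherent human tumour lines were seeded and exposed in triplicate to graded compound concentrations at 37 °C for 72 h. Growth was read by sulforhodamine B staining. IC50 (50% growth inhibition) was obtained by the Logit method from at least three independent experiments and reported as mean ± SD.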

For assay [1], the system named is KB. As to the kind of experiment: Cytotoxicity against human KB cells after 72 hrs by SRB assay. The class given is functional, cell-based. An outline of the steps: as §1
On the technique in general: In SRB staining, fixed cells bind dye roughly in proportion to their protein.

For the next assay, the system named is HL-60. Briefly: Cytotoxicity against human HL60 cells after 72 hrs by MTT assay. The class given is functional, cell-based. Particulars: HL-60, 72 h. The procedure, abridged: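 Cells were treated in triplicate with graded concentrations for 72 h at 37 °C and read by MTT. IC50 is the concentration giving 50% growth inhibition, derived by the Logit method from at least three independent experiments and given as mean ± SD.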
A general note: Tetrazolium assays rely on reduction of a dye to a coloured formazan, in cell work by metabolically active cells.

For assay [2], the system named is KB. Briefly: Drug resistance index, ratio of IC50 for vincristine-resistant human KB cells to IC50 for human KB cells. The class given is functional.
In assay [3] the test system is KB. Briefly: Cytotoxicity against vincristine-resistant human KB cells over expressing P-glycoprotein after 72 hrs by SRB assay. The class given is functional, cell-based. An outline of the steps: as §1

pIC50: −log10 of the molar value.

As usually defined, the pIC50 is the negative decadic logarithm of the IC50, by convention in mol/L. Low readings indicate a high IC50, high ones a low IC50. Turning to `COC1O[C@H](C)[C@@H](C)c2c(C)c3c(c(O)c21)[C@@H]1O[C@H](C)[C@@H](C)c2c(C)c(O)cc(c21)O3` (stereo partly drawn) [DICITRINOL B], the pIC50 with HCT-116 was 5.24; in the assay on KB [1], 5.29; in the assay on HL-60 it was 5.22.

As for `CC1=C2[C@H](C)[C@@H](C)O[C@@]2(O)[C@]2(O)Oc3cc(O)c(C)c([C@H](C)[C@@H](C)O)c3C=C2C1=O` [PENICITRINOL H], the pIC50 in the assay with HCT-116, with KB [1] and with HL-60 was below 5.00 throughout.

On to `CO[C@H]1O[C@H](C)[C@@H](C)c2c(C)c(O)c3c(c21)Oc1c([C@H]2O[C@H](C)[C@@H](C)c4c(C)c(O)cc(O)c42)c(O)c(C)c2c1[C@H]3O[C@H](C)[C@H]2C` [TRICITRINOL A], for which the results for the pIC50 in the assay on HCT-116, in the assay on KB [1] and with HL-60 were 5.07, below 5.00 and 5.09, respectively.

In the case of `COC1O[C@H](C)[C@@H](C)c2c(C)c(O)c3c(c21)Oc1cc(O)c(C)c2c1[C@H]3O[C@H](C)[C@H]2C` (stereo partly drawn) [DICITRINOL A], the pIC50 with HCT-116 was 5.34; with KB [1], 5.30; in the assay on HL-60, 5.22.

Consider `Cc1c(O)c(C(=O)O)c(O)c2c1[C@H](C)[C@@H](C)OC2=O` [DIHYDROCITRINONE], for which the pIC50 in the assay with HCT-116, with KB [1] and with HL-60 was below 5.00 each time.

With `Cc1c2c(c3oc4cc(=O)c(C)c5c-4c(c3c1O)O[C@H](C)[C@H]5C)CO[C@H](C)[C@H]2C` [OXODICITRINOL A], the pIC50 in the assay with HCT-116 was below 5.00; with KB [1] it was below 5.00; with HL-60, 5.05.

`CO[C@@]12O[C@H](C)[C@@H](C)C1=C(C)C(=O)C1=C2Oc2cc(O)c(C)c3c2[C@H]1O[C@H](C)[C@H]3C` [PENICITRINOL B]: the negative-log IC50 (pIC50) with HCT-116, in the assay on KB [1] and with HL-60 was below 5.00 each time.

`Cc1c(O)cc(O)cc1[C@H](C)[C@@H](C)O` [PHENOL A]: the pIC50 in the assay on HCT-116, in the assay on KB [1] and in the assay on HL-60 was below 5.00 each time.

Take `Cc1c2c(c3oc4cc(=O)c(C)c5c-4c(c3c1O)O[C@H](C)[C@H]5C)O[C@H](C)[C@H]2C` [DICITRININ A]: the negative-log IC50 (pIC50) in the assay with HCT-116, with KB [1] and with HL-60 was below 5.00 in each case.

With `Cc1oc2c(c1C)c(C)c(O)c1c3c4c(c(C)c(=O)cc-4oc12)[C@H](C)[C@@H](C)O3` [PENICITRINONE B], the pIC50 in the assay on HCT-116, with KB [1] and in the assay on HL-60 was below 5.00 in each case.

Turning to `CO[C@@]12Oc3cc(O)c(C)c([C@H](C)[C@@H](C)O)c3C=C1C(=O)C(C)=C1[C@H](C)[C@@H](C)O[C@]12O` [PENICITRINOL G], the pIC50 in the assay with HCT-116, in the assay on KB [1] and in the assay with HL-60 was below 5.00 each time.

Take `CC1=C2C(=CO[C@H](C)[C@H]2C)C(O)=C(C(=O)O)C1=O` [CITRININ]: the pIC50 in the assay on HCT-116, in the assay on KB [1] and in the assay with HL-60 was below 5.00 in each case.

For the compound `Cc1c(O)c2c(c3c1[C@H](C)[C@@H](C)O3)Oc1cc(O)c(C)c3c1[C@H]2O[C@H](C)[C@H]3C` [PENICITRINOL A], the pIC50 in the assay on HCT-116, with KB [1] and in the assay on HL-60 was below 5.00 throughout.

As to `CC[C@]1(O)C[C@H]2CN(CCc3c([nH]c4ccccc34)[C@@](C(=O)OC)(c3cc4c(cc3OC)N(C=O)[C@H]3[C@@](O)(C(=O)OC)[C@H](OC(C)=O)[C@]5(CC)C=CCN6CC[C@]43[C@@H]65)C2)C1` [VINCRISTINE], the pIC50 with KB [1] is 7.70; in the assay with KB [3] it was 5.89. The “Ratio IC50” value in the assay with KB [2] was determined as 55.97.

For `Cc1c(O)cc(O)c2c1[C@H](C)[C@@H](C)OC2` [DECARBOXYDIHYDROCITRININ], the pIC50 with HCT-116, in the assay with KB [1] and with HL-60 was below 5.00 each time.

With `CO[C@@]12O[C@H](C)[C@@H](C)C1=C(C)C1=C(C2=O)[C@@H]2O[C@H](C)[C@@H](C)c3c(C)c(O)cc(c32)O1` [PENICITRINOL F], the pIC50 in the assay on HCT-116, in the assay on KB [1] and with HL-60 was below 5.00 in each case.
